Measured values taken from ChEMBL document CHEMBL1148267, “Synthesis and biological activity of a novel squalene epoxidase inhibitor, FR194738” (Bioorg Med Chem Lett, 2004).

How the values were obtained:
[1] = Partition coefficient (logP); format: physicochemical; details: octanol/water
Homo sapiens = organism: Homo sapiens; test: In vitro inhibitory activity was evaluated against human squalence epoxidase; format: functional
How it was run: (§1)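 Source of enzyme: dog or rat liver microsomes, or HepG2 cell homogenate for human, solubilized in 2% Triton X-100. Each was incubated with AMO-1680, FAD, NADPH, EDTA, [³H]squalene and drug for 90 min at 37 °C. The reaction was stopped with ethanolic KOH. Non-saponifiable lipids were separated by silica TLC and 2,3-oxidosqualene radioactivity was counted to give IC50.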

Canis familiaris [2] = organism: Canis familiaris; test: In vitro inhibitory activity was evaluated against dog squalence epoxidase; format: functional, Canis lupus familiaris; how it was run: as §1
[3] = Compound was evaluated for maximum time(Tmax) in suspension of 0.5% methylcellulose at a dose of 10 mg/kg in rat; format: ADME, organism-based; design: dose 10 mg/kg; details: in vivo
How it was run: (§2)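 Rats dosed orally with a single 10 mg/kg dose, given as a suspension in 0.5% methylcellulose. Plasma was sampled to derive Cmax, Tmax, AUC over 0–8 h and bioavailability.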

Rattus norvegicus = organism: Rattus norvegicus; test: In vitro inhibitory activity was evaluated against rat squalence epoxidase; format: functional; how it was run: as §1
[4] = Bioavailability in rat; format: ADME, organism-based; details: in vivo; how it was run: as §2
[5] = Compound was evaluated for maximum concentration (Cmax) in suspension of 0.5% methylcellulose at a dose of 10 mg/kg in rat; format: ADME, organism-based; design: dose 10 mg/kg; details: in vivo; how it was run: as §2
[6] = Compound was evaluated for area under the curve (0-8 h); format: ADME, organism-based; design: time < 8 hr; details: rat, in vivo; how it was run: as §2
HepG2 = test: In vitro inhibitory activity was evaluated on cholesterol biosynthesis in HepG2 cells; format: functional, cell-based; details: Homo sapiens
How it was run: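 HepG2 cells were kept overnight in 10% human lipoprotein-deficient serum, then preincubated 1 h with drug. [¹⁴C]acetate was added for 2 h. Cells were lysed and saponified with ethanolic KOH. Digitonin was added to the non-saponifiable lipids, and radioactivity of the digitonin-coprecipitable sterols was counted to give IC50.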

Canis familiaris [7] = test: Compound was evaluated for change in the effect of plasma lipoprotein cholesterol level (LDL) at a dose of 10 mg/kg/day; format: ADME, organism-based, Canis lupus familiaris; details: dog, in vivo
How it was run: (§3)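 Male beagle dogs (9–11 kg, n=3) dosed orally twice daily for 28 days, at 3.2, 10 or 32 mg/kg/day. On day 14, serum lipoprotein fractions were separated by ultracentrifugation. LDL and HDL cholesterol were measured enzymatically and expressed as % change. Atherogenic index was taken as the LDL/HDL ratio.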

Canis familiaris [8] = test: Compound was evaluated for change in the effect of plasma lipoprotein cholesterol level (HDL) at a dose of 32 mg/kg/day; format: ADME, organism-based, Canis lupus familiaris; details: dog, in vivo; how it was run: as §3
Canis familiaris [9] = test: Compound was evaluated for change in the effect of plasma lipoprotein cholesterol level (LDL) at a dose of 3.2 mg/kg/day; format: ADME, organism-based, Canis lupus familiaris; details: dog, in vivo; how it was run: as §3
Canis familiaris [10] = test: Compound was evaluated for artherogenic index in plasma lipoprotein cholesterol level (LDL cholesterol / HDL cholesterol) at a dose of 10 mg/kg/day; format: ADME, organism-based, Canis lupus familiaris; details: dog, in vivo; how it was run: as §3
Canis familiaris [11] = test: Compound was evaluated for change in the effect of plasma lipoprotein cholesterol level (HDL) at a dose of 3.2 mg/kg/day; format: ADME, organism-based, Canis lupus familiaris; details: dog, in vivo; how it was run: as §3
Canis familiaris [12] = test: Compound was evaluated for artherogenic index in plasma lipoprotein cholesterol level (LDL cholesterol / HDL cholesterol) at a dose of 3.2 mg/kg/day; format: ADME, organism-based, Canis lupus familiaris; details: dog, in vivo; how it was run: as §3
Canis familiaris [13] = test: Compound was evaluated for change in the effect of plasma lipoprotein cholesterol level (HDL) at a dose of 10 mg/kg/day; format: ADME, organism-based, Canis lupus familiaris; details: dog, in vivo; how it was run: as §3
Canis familiaris [14] = test: Compound was evaluated for artherogenic index in plasma lipoprotein cholesterol level (LDL cholesterol / HDL cholesterol) at a dose of 32 mg/kg/day; format: ADME, organism-based, Canis lupus familiaris; details: dog, in vivo; how it was run: as §3
Canis familiaris [15] = test: Compound was evaluated for change in the effect of plasma lipoprotein cholesterol level (LDL) at a dose of 32 mg/kg/day; format: ADME, organism-based, Canis lupus familiaris; details: dog, in vivo; how it was run: as §3

In the case of `C=CCC(CC=C)(COc1cccc(CN(CC)C/C=C/C#CC(C)(C)C)c1)OCc1ccsc1`, the logP ([1]; read-out: logP) is reported as 8.45 and the IC50 (Homo sapiens; Homo sapiens) is reported as 160 nM.
`CN(C/C=C/C#CC(C)(C)C)Cc1cccc(OCC(C)(C)OCc2ccsc2)c1` gave a logP ([1]; read-out: logP) of 6.78, an IC50 (Homo sapiens; Homo sapiens) of 11 nM and an IC50 (Canis familiaris [2]; Canis lupus familiaris) of 77 nM.
For `CCN(C/C=C/C#CC(C)(C)C)Cc1cccc(OCC(CC)(CC)OCc2ccsc2)c1`, the logP ([1]; read-out: logP) was 8.36 and the IC50 (Homo sapiens; Homo sapiens) was 120 nM.
With `CCN(C/C=C/C#CC(C)(C)C)Cc1cccc(OCC(C)(C)OCc2ccsc2)c1` the logP ([1]; read-out: logP) was 7.3, the IC50 (Homo sapiens; Homo sapiens) was 5.4 nM and the IC50 (Canis familiaris [2]) was 34 nM.
`CCN(C/C=C/C#CC(C)(C)C)Cc1cccc(OCc2cc(-c3ccsc3)cs2)c1` gave a Tmax [3] of 1.67 h, an IC50 (Rattus norvegicus) of 36 nM and a bioavailability [4] of 16.5%. It also gave a logP ([1]; read-out: logP) of 8.19, an IC50 (Homo sapiens; Homo sapiens) of 7.2 nM and a Cmax [5] of 329 ng/mL. It also gave an AUC(0-t) at 8 h [6] of 1390 ng·h/mL and an IC50 (Canis familiaris [2]; Canis lupus familiaris) of 43 nM.
In the case of `CCN(C/C=C/C#CC(C)(C)C)Cc1cccc(OCCOCc2ccsc2)c1`, the logP ([1]; read-out: logP) is reported as 6.6, the IC50 (Homo sapiens; Homo sapiens) is reported as 25 nM and the IC50 (Canis familiaris [2]; Canis lupus familiaris) is reported as 230 nM.
`CCCN(C/C=C/C#CC(C)(C)C)Cc1cccc(OCC(C)(C)OCc2ccsc2)c1` gave a logP ([1]; read-out: logP) of 7.83, an IC50 (Homo sapiens; Homo sapiens) of 31 nM and an IC50 (Canis familiaris [2]; Canis lupus familiaris) of 51 nM.
`CC(C)n1c(/C=C/[C@H](O)C[C@H](O)CC(=O)O)c(-c2ccc(F)cc2)c2ccccc21` [FLUVASTATIN] gave an IC50 (HepG2) of 28 nM.
`CCN(C/C=C/C#CC(C)(C)C)Cc1cccc(OCC(C)(C)OCc2ccsc2)c1.Cl` showed an LDL (Canis familiaris [7]) of -47%, an HDL (Canis familiaris [8]) of -27% and a Tmax [3] of 1.17 h. It also gave an IC50 (Rattus norvegicus) of 25 nM, a bioavailability [4] of 32.9% and an LDL (Canis familiaris [9]) of -2%. It also gave a logP [1] of 7.3, an IC50 (Homo sapiens) of 9.8 nM and a Cmax [5] of 486 ng/mL. The Activity (Canis familiaris [10]) was -38%, the HDL (Canis familiaris [11]) was 0% and the Activity (Canis familiaris [12]) was -2%. For the same compound, the HDL (Canis familiaris [13]) was -14%, the Activity (Canis familiaris [14]) was -47% and the AUC(0-t) at 8 h [6] was 1870 ng·h/mL. The IC50 (Canis familiaris [2]) was 14 nM and the LDL (Canis familiaris [15]) was -61%.
Compound `CCC(C)(C)C(=O)O[C@H]1C[C@@H](C)C=C2C=C[C@H](C)[C@H](CC[C@@H]3C[C@@H](O)CC(=O)O3)[C@H]21` [SIMVASTATIN] has an IC50 (HepG2) of 40 nM.
`CCN(C/C=C/C#CC(C)(C)C)Cc1cccc(OCC(C)(C)OC(=O)c2ccsc2)c1` showed a logP ([1]; read-out: logP) of 7.48, an IC50 (Homo sapiens; Homo sapiens) of 23 nM and an IC50 (Canis familiaris [2]; Canis lupus familiaris) of 370 nM.
